# Source: PubChem
# Most compounds without a hit are left out; they make up all but 3.2% or so of the library.
# OX1R antag-1 = antagonists of human orexin 1 receptor (OX1R). Orexin/Hypocretin receptor type 1 (Homo sapiens), O43613. OX1R-expressing cells, FRET antagonist read-out. inhibition, % at 6.6 µM. actives 1.8% (n = 330,000). AID 485270, 2010; in the data active = inhibition mostly above about 38%, no sharp cut-off; inactive = mostly below about 40%;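 note: 0% = agonist challenge alone and 100% = reference antagonist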
# Target sequence (O43613 whole entry, looked up): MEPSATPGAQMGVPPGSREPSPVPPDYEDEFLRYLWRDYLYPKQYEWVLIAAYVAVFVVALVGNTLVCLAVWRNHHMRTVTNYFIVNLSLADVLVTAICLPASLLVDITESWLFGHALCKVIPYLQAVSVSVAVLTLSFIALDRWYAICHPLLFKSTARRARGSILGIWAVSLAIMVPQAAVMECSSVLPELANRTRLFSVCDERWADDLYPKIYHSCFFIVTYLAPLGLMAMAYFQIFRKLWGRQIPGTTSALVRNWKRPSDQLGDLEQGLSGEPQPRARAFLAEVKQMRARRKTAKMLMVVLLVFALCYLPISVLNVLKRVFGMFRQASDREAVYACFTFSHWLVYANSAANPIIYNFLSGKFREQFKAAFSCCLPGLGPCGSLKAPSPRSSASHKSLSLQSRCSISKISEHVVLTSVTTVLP
# OX1R antag-2 = OX1R (HCRTR1) antagonists, primary screen, fluorescence, CHO/OX1R cells, Fluo-8 calcium, orexin A. inhibition, % at 5 µM. Fluo-8 calcium fluorescence. Orexin/Hypocretin receptor type 1 (Homo sapiens), O43613. actives 0.43% (n = 330,000);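 active = inhibition above its plate's threshold, mean inhibition of all tested compounds on the plate plus 3 SD, cut at about 37% in these data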;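 note: 0% = orexin A challenge wells and 100% = SB-334867-A antagonist wells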
# TRPN1 ag = zebrafish TRPN1 channel agonists, primary screen, cell-based, HEK293, calcium fluorescence. transient receptor potential cation channel N1 (TRPN1/NompC), Danio rerio. HEK293 zebrafish TRPN1-YFP, Fluo-8 calcium fluorescence; 100% = response to 87 µM carbachol. activation, % at 3 µM. actives 0.18% (n = 220,000);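 active = activation above its plate's cutoff, the mean activation of test wells on that plate plus 3 SD, cut at about 19% in these data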;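 note: 0% = DMSO alone and 100% = 87 µM carbachol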
#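 System: zebrafish TRPN1-YFP in HEK293 cells / Dosing: 3 µM single point / Timing: dye loading 1 h at 37 °C, then 30 min room temperature / Signal: Fluo-8 calcium fluorescence, excitation 470-495 nm, emission 515-575 nm / Read-out basis: percent activation from peak over basal fluorescence ratio, control-normalized / Control set: high carbachol 87 µM, low DMSO alone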
# GPR7 antagonist = GPR7 receptor antagonists, primary screen, cell-based, fluorescence, single concentration. Neuropeptides B/W receptor type 1 (Homo sapiens), P48145. GPR7-expressing cells, fluorescence antagonist assay. inhibition, % at 4.4 µM. actives 1.1% (n = 290,000). AID 1861, 2009; in the data active = inhibition above about 16%, passing the limit was not always enough;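 note: cells stimulated with the agonist NPW; 0% = agonist with vehicle and 100% = vehicle without agonist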
# Target sequence (P48145 whole entry, looked up): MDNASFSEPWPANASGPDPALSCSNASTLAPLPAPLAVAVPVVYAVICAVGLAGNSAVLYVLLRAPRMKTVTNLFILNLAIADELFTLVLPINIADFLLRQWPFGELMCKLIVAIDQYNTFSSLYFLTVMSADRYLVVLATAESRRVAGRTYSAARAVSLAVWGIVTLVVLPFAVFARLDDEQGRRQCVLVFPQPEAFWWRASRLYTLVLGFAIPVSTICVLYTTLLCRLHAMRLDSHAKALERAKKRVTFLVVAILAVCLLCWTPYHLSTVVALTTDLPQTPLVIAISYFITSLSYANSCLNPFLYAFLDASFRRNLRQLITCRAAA
# TRPML3 agonist = human TRPML3 channel agonists, primary screen, cell-based, HEK293 TRPML3-YFP, Fluo-8 calcium fluorescence, 3 µM; activation, % at 3 µM; Mucolipin-3 (Homo sapiens), Q8TDD5; actives 0.29% (n = 220,000); 100% = the carbachol control signal;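 active = activation above its plate's cutoff, the mean activation of the plate's test wells plus 3 SD, cut at about 12% in these data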;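 note: 0% = DMSO only wells and 100% = carbachol wells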
#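 Test system: HEK293 cells stably carrying human TRPML3-YFP; Doses: single dose, 3 µM final nominal compound, 0.3% DMSO final; Schedule: dye loading 1 h 37 °C then 30 min ambient, 125 s read; Technique: Fluo-8 calcium fluorescence; Benchmarks: high control carbachol 87 µM, low control DMSO.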
# CHO parental Ca = ATP-evoked calcium signal inhibitors, parental CHO, primary screen, counter-screen for OX1R antagonist project, cell-based, fluorescence, Fluo-8 calcium dye; parental CHO-K1, ATP-induced calcium, Fluo-8 fluorescence; inhibition, % at 5.6 µM; actives 0.63% (n = 330,000);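 active = inhibition above that plate's mean sample inhibition plus 3 SD, cut at about 26% in these data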;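 note: 0% = ATP-challenged DMSO wells and 100% = DMSO wells without ATP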
#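 Material: Parental CHO cells | Reagent: ATP | Compound dosing: Single nominal dose of 5.6 µM per compound | Detection: Intracellular calcium via Fluo-8 no-wash fluorescent dye | Read-out: % inhibition of ATP-induced calcium mobilization | Benchmarks: Low control ATP plus DMSO, high control DMSO only | Replicates: Singlicate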
# GPR7 antag cf = GPR7 receptor antagonists, confirmation, cell-based, fluorescence, single concentration | shares compounds with GPR7 antagonist | GPR7-expressing cells, calcium fluorescence antagonist mode | inhibition, % at 4.4 µM | actives 52% (n = 2,400) | AID 1952, 2009; in the data active = inhibition above about 24%;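 note: stimulated with the GPR7 agonist NPW; 0% = agonist plus vehicle and 100% = vehicle alone without agonist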
# MCHR1 antagonist = MCHR1 antagonists in cells, counter-screen for GPR7 antagonist project, cell-based, fluorescence, human; shares compounds with GPR7 antagonist; MCHR1-expressing cells, fluorescence antagonist assay; inhibition, % at 4.4 µM; actives 62% (n = 2,400); AID 2148, 2009; in the data active = inhibition above about 22%;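 note: 0% = vehicle with agonist and 100% = vehicle without agonist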
# Starred values were filed as active, the others as inactive; / = not tested or not shown; + = active, no number.
SMILES,OX1R antag-1,OX1R antag-2,TRPN1 ag,GPR7 antagonist,TRPML3 agonist,CHO parental Ca,GPR7 antag cf,MCHR1 antagonist
O=C(c1ccccc1)c1ccc(Cn2cc(-c3ccccc3)nn2)cc1,38.1,-7.5,/,40.9*,/,20.7,46.5*,60.8*
c1ccc(-c2ccc(OCCCNC3CCCC3)cc2)cc1,1.0,-6.8,1.3,21.3*,1.2,-0.6,22.8,20.7
Cc1ccc(NCC(=O)N/N=C/c2ccc(OC(=O)c3ccco3)cc2)cc1,2.8,2.0,0.2,30.5*,-0.1,-14.5,30.7*,11.2
O=C(COC(=O)CCC(=O)c1cccs1)Nc1ccc(S(=O)(=O)N2CCOCC2)cc1,6.9,-3.6,3.1,-2.0,0.8,9.9,/,/
COc1cc(/C=C/c2nc(-c3ccccc3O)n[nH]2)cc(OC)c1OC,56.5,-6.2,0.4,21.7*,1.0,-14.6,32.6*,56.7*
COc1cc(C#Cc2c(C=O)n(C)c3ccccc23)cc(OC)c1,1.3,-5.2,/,/,/,-10.7,/,/
COC(=O)C1CN(C(=O)COc2ccccc2)c2ccccc2O1 (stereo unspecified),-7.1,-4.8,/,-9.5,/,-10.4,/,/
Cc1cc(NC(=O)CSc2nnc(Cc3cccn3C)n2CCc2ccccc2)no1,6.1,-23.5,-0.2,10.6,-0.3,-20.9,/,/
COc1ccccc1-c1ccc(SCc2cccc(C)c2)nn1,18.5,14.2,-1.3,63.8*,-0.2,47.9*,41.5*,74.2*
COc1cc(SSc2cc(OC)cc([N+](=O)[O-])c2N)c(N)c([N+](=O)[O-])c1,17.9,-10.6,1.1,-5.2,0.2,-11.0,/,/
CSc1nc2ccc(NC(=O)COc3ccccc3F)cc2s1,6.4,-36.9,/,/,/,-11.3,/,/
O=C(CSC1=NCCS1)NC(NC(=O)CSC1=NCCS1)c1ccccc1,24.2,9.1,-2.0,28.8*,-2.0,-3.5,1.9,-0.6
COc1cccc(N2CCN(c3nc(-c4ccccc4C)cc(=O)[nH]3)CC2)c1,/,/,/,-7.8,/,/,/,/
O=C(COc1ccc(Br)cc1CNC1CCCCC1)NCCc1ccccc1,12.5,-20.3,1.2,21.0*,2.2,-5.8,48.0*,30.8*
COC(=O)c1c(NC(=O)c2nc3ccccc3s2)sc2c1CCN(C(C)=O)C2,22.3,-15.6,0.8,0.9,0.1,-12.1,/,/
COc1ccccc1OCC(=O)N(Cc1nc(-c2ccc(Cl)cc2)no1)C(C)C,21.3,-23.7,-0.1,6.9,0.6,-11.5,/,/
CC(c1ccon1)N(C)C(=O)CCc1nnc(C2(c3ccc(Cl)cc3)CCC2)o1 (stereo unspecified),0.4,-22.6,-2.6,25.0*,-0.2,0.1,-5.6,3.9
CCc1nccn1C(=O)c1cnn2c(C(F)F)cc(-c3ccc(C)cc3)nc12,46.7,-0.7,-2.3,-11.0,-0.6,-12.8,/,/
CCN(CC)c1ccc2cc(C(N)=O)c(=O)oc2c1,19.2,-4.7,1.0,-8.6,-0.2,-3.3,/,/
O=C(O)c1ccccc1C(=O)NC1CCCc2ccccc21 (stereo unspecified),0.8,-1.6,/,-17.3,/,-3.7,/,/
COc1ccc(NS(=O)(=O)c2cccc(C(=O)NCC(c3ccc(F)cc3)N3CCOCC3)c2)cc1 (stereo unspecified),54.6*,0.2,/,30.6*,/,-17.6,27.4*,10.7
CCCCN1C(=O)C(NC(C)=O)c2cc(Br)ccc21 (stereo unspecified),3.0,-26.7,-0.7,52.6*,-0.2,-24.6,26.1*,19.3
CC(C)OC(=O)c1cc2ccccc2[nH]1,17.8,-12.2,2.0,-14.2,0.6,-6.6,/,/
Cc1ccccc1-n1cc(C(=O)c2cc(Cl)ccc2O)cc(C#N)c1=O,5.5,-16.5,2.9,7.5,2.3,-6.3,/,/
CC1(C)c2[nH]c3ccccc3c2C[C@@H]2C(=O)N(Cc3ccco3)C(=O)N21,27.6,-24.5,/,/,/,-19.9,/,/
SMILES,OX1R antag-1,OX1R antag-2,TRPN1 ag,GPR7 antagonist,TRPML3 agonist,CHO parental Ca,GPR7 antag cf,MCHR1 antagonist
COc1cc(NC(=O)c2cc3c(CO)cnc(C)c3oc2=Nc2cccc(C(N)=O)c2)cc(OC)c1,14.7,-3.9,/,-19.6,/,2.1,/,/
Cc1ccc(-c2noc(CN(C(=O)CCN3C(=O)c4ccccc4C3=O)C(C)C)n2)cc1,29.1,-1.7,0.8,-11.6,-0.3,-31.6,/,/
CC(C)CNS(=O)(=O)c1ccc(NC(=O)Cn2nc(-c3ccc(F)cc3)ccc2=O)cc1,16.1,-5.3,-2.4,33.3*,-0.8,-15.9,-1.0,8.4
CCOc1ccccc1N1CCN(c2ncnc3scc(-c4ccc(OC)cc4)c23)CC1,4.8,-17.0,/,54.3*,/,-21.5,16.8,54.1*
Cc1cc(C=O)c(C)n1-c1ccc(Oc2ccc([N+](=O)[O-])cn2)cc1,33.8,-9.1,1.5,26.7*,1.9,-5.4,35.9*,52.5*
COc1ccc(OCc2cc(C(=O)NCCN3CCCc4ccccc43)no2)c(Cl)c1,8.3,-27.7,/,-3.4,/,-14.4,/,/
CCC(=O)N/C(=N/c1nc(C)cc(C)n1)Nc1ccc(C)cc1,-4.3,-7.7,/,9.1,/,-8.2,/,/
COc1ccc(-n2c(=S)[nH]c3cc(C(=O)NCc4ccccc4OC)ccc3c2=O)c(OC)c1,9.2,7.9,/,25.5*,/,1.8,38.2*,39.4*
O=C(Cn1nc(-c2ccccc2)ccc1=O)Nc1ccc(-n2cnnn2)cc1,28.5,8.0,0.8,26.6*,-0.3,-2.1,11.7,41.3*
CC(=O)Oc1ccc2c(c1)Oc1cc(OC(C)=O)ccc1C21OC(=O)c2ccccc21,59.9*,106.1*,+,105.0*,506.3*,101.4*,102.7*,109.3*
O=C(Nc1nc2c(F)cccc2s1)C1CC1,5.2,8.1,/,28.6*,/,3.3,-3.7,12.1
Cc1ccc2c(c1)N(CC(=O)NCC(C)c1ccccc1)C(=O)c1cccnc1O2 (stereo unspecified),5.7,-5.5,/,1.6,/,-10.2,/,/
COc1ccc(CNCC(O)(c2ccc(Cl)cc2)c2ccc(Cl)cc2)cc1,9.1,-21.2,-0.3,31.3*,0.6,-16.4,38.9*,55.6*
CNCCCOc1ccc(Cl)cc1C(C)(C)C,11.5,2.5,3.0,24.5*,1.7,-1.6,41.0*,47.5*
